Laboratory results reported in ChEMBL document CHEMBL4038284, “Synthesis of novel quinoline-based 4,5-dihydro-1H-pyrazoles as potential anticancer, antifungal, antibacterial and antiprotozoal agents” (Eur J Med Chem, 2017).
≈ marks a conversion by molar mass, not a printed value.

Tests used:
[1] = test system: Klebsiella pneumoniae; experiment: Antibacterial activity against ESBL positive Klebsiella pneumoniae ATCC 700603 after 24 hrs by resazurin dye based microdilution assay; format: functional; details: Klebsiella pneumoniae, 700603, 24 h
Outline: (§1)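 MIC taken as the lowest concentration giving visible inhibition and/or by resazurin (1 mg/mL). Gentamicin was the control. Run in duplicate, repeated at least three times.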

[2] = test system: Klebsiella pneumoniae; experiment: Antibacterial activity against carbapenemase positive Klebsiella pneumoniae BAA 1705 after 24 hrs by resazurin dye based microdilution assay; format: functional; details: BAA 1705, 24 h; outline: as §1
[3] = test system: Leishmania panamensis; experiment: Antileshmanial activity against EpiR/GFP fused Leishmania panamensis MHOM/CO/87/UA140 intracellular amastigotes infected in human […] cells after 72 hrs by flow cytometric method; format: functional, cell-based; details: MHOM/CO/87/UA140, 72 h
Outline: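 PMA-treated U-937 cells (3 × 10^5 cells/mL) infected with stationary-phase GFP L. panamensis promastigotes (15:1), 3 h at 34 °C, then washed. After 24 h, compounds added at 50, 12.5, 3.125 and 0.78 µg/mL for 72 h at 37 °C. EC50 by Probit; triplicate, two experiments.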

[4] = test system: Candida albicans; experiment: Antifungal activity against Candida albicans ATCC 10231 incubated for 48 hrs under dark condition by broth microdilution method; format: functional; details: ATCC 10231, 48 h
Outline: (§2)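 CLSI M27-A3 broth microdilution in RPMI-1640, DMSO ≤1%, compounds at 250-0.98 µg/mL final. Inoculum 1-5 × 10^3 CFU/mL. Incubated 48 h at 30 °C in a moist dark chamber, read at OD405. MIC80 and MIC50 taken from % inhibition dose-response curves (mean ± SEM, triplicate). Amphotericin B was the positive control.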

[5] = test system: Cryptococcus neoformans; experiment: Antifungal activity against Cryptococcus neoformans ATCC 32264 incubated for 48 hrs under dark condition by broth microdilution method; format: functional; details: ATCC 32264, 48 h; outline: as §2
[6] = test system: Candida albicans; experiment: Growth inhibition of Candida albicans ATCC 10231 at 250 ug/ml incubated for 48 hrs under dark condition by broth microdilution method relative to control; format: functional; details: ATCC 10231, 48 h, read-out: GI
Outline: (§3)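 CLSI M27-A3 broth microdilution in RPMI-1640, DMSO ≤1%. Inoculum 1-5 × 10^3 CFU/mL. Incubated 48 h at 30 °C, dark. % inhibition = 100 − (OD405 test − sterility control)/(OD405 growth control − sterility control), with growth and sterility control wells. Triplicate.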

[7] = test system: Candida albicans; experiment: Growth inhibition of Candida albicans ATCC 10231 at 125 ug/ml incubated for 48 hrs under dark condition by broth microdilution method relative to control; format: functional; details: ATCC 10231, 48 h, read-out: GI; outline: as §3
[8] = test system: Candida albicans; experiment: Growth inhibition of Candida albicans ATCC 10231 at 62.5 ug/ml incubated for 48 hrs under dark condition by broth microdilution method relative to control; format: functional; details: ATCC 10231, 48 h, read-out: GI; outline: as §3
[9] = test system: Candida albicans; experiment: Growth inhibition of Candida albicans ATCC 10231 at 31.25 ug/ml incubated for 48 hrs under dark condition by broth microdilution method relative to control; format: functional; details: ATCC 10231, 48 h, read-out: GI; outline: as §3
[10] = test system: Candida albicans; experiment: Growth inhibition of Candida albicans ATCC 10231 at 15.62 ug/ml incubated for 48 hrs under dark condition by broth microdilution method relative to control; format: functional; details: ATCC 10231, 48 h, read-out: GI; outline: as §3
[11] = test system: Candida albicans; experiment: Growth inhibition of Candida albicans ATCC 10231 at 7.8 ug/ml incubated for 48 hrs under dark condition by broth microdilution method relative to control; format: functional; details: ATCC 10231, 48 h, read-out: GI; outline: as §3
[12] = test system: Candida albicans; experiment: Growth inhibition of Candida albicans ATCC 10231 at 3.4 ug/ml incubated for 48 hrs under dark condition by broth microdilution method relative to control; format: functional; details: ATCC 10231, 48 h, read-out: GI
[13] = test system: Cryptococcus neoformans; experiment: Growth inhibition of Cryptococcus neoformans ATCC 32264 at 250 ug/ml incubated for 48 hrs under dark condition by broth microdilution method relative to control; format: functional; details: ATCC 32264, 48 h, read-out: GI; outline: as §3
[14] = test system: Cryptococcus neoformans; experiment: Growth inhibition of Cryptococcus neoformans ATCC 32264 at 125 ug/ml incubated for 48 hrs under dark condition by broth microdilution method relative to control; format: functional; details: ATCC 32264, 48 h, read-out: GI; outline: as §3
[15] = test system: Cryptococcus neoformans; experiment: Growth inhibition of Cryptococcus neoformans ATCC 32264 at 62.5 ug/ml incubated for 48 hrs under dark condition by broth microdilution method relative to control; format: functional; details: ATCC 32264, 48 h, read-out: GI; outline: as §3
[16] = test system: Cryptococcus neoformans; experiment: Growth inhibition of Cryptococcus neoformans ATCC 32264 at 31.25 ug/ml incubated for 48 hrs under dark condition by broth microdilution method relative to control; format: functional; details: ATCC 32264, 48 h, read-out: GI; outline: as §3
[17] = test system: Cryptococcus neoformans; experiment: Growth inhibition of Cryptococcus neoformans ATCC 32264 at 15.62 ug/ml incubated for 48 hrs under dark condition by broth microdilution method relative to control; format: functional; details: ATCC 32264, 48 h, read-out: GI; outline: as §3
[18] = test system: Cryptococcus neoformans; experiment: Growth inhibition of Cryptococcus neoformans ATCC 32264 at 7.8 ug/ml incubated for 48 hrs under dark condition by broth microdilution method relative to control; format: functional; details: ATCC 32264, 48 h, read-out: GI; outline: as §3
[19] = test system: Cryptococcus neoformans; experiment: Growth inhibition of Cryptococcus neoformans ATCC 32264 at 3.4 ug/ml incubated for 48 hrs under dark condition by broth microdilution method relative to control; format: functional; details: ATCC 32264, 48 h, read-out: GI
[20] = test system: Staphylococcus aureus; experiment: Antibacterial activity against methicillin-sensitive Staphylococcus aureus ATCC 25923 after 24 hrs by resazurin dye based microdilution assay; format: functional; details: ATCC 25923, 24 h; outline: as §1
[21] = test system: Staphylococcus aureus; experiment: Antibacterial activity against methicillin-resistant Staphylococcus aureus ATCC 43300 after 24 hrs by resazurin dye based microdilution assay; format: functional; details: ATCC 43300, 24 h
Outline: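 Broth microdilution in Mueller Hinton broth, inoculum 5 × 10^5 – 8 × 10^5. Compound stocks diluted in MHB with 5% DMSO and 0.1% Tween 80. Incubation 24 h at 35-37 °C. MIC is the lowest concentration with visible growth inhibition and/or by resazurin (1 mg/mL) read-out. Gentamicin as control. Run in duplicate, replicated at least three times.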

[22] = test system: Staphylococcus aureus; experiment: Antibacterial activity against vancomycin-intermediate Staphylococcus aureus after 24 hrs by resazurin dye based microdilution assay; format: functional; outline: as §1
[23] = test system: Escherichia coli; experiment: Antibacterial activity against Escherichia coli ATCC 25922 after 24 hrs by resazurin dye based microdilution assay; format: functional; details: ATCC 25922, 24 h; outline: as §1
[24] = test system: Pseudomonas aeruginosa; experiment: Antibacterial activity against Pseudomonas aeruginosa ATCC 27853 after 24 hrs by resazurin dye based microdilution assay; format: functional; details: ATCC 27853, 24 h; outline: as §1
[25] = test system: Neisseria gonorrhoeae; experiment: Antibacterial activity against beta lactamase positive Neisseria gonorrhoeae ATCC 31426 by oxidase test; format: functional
Outline: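 Agar dilution MIC on GC agar with 1% isovitalex containing increasing compound concentrations. Plates inoculated with about 1×10^4 CFU (5 µL). MIC is the lowest concentration that inhibited growth, with growth confirmed by oxidase test. Run in duplicate, repeated at least three times.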

[26] = test system: Plasmodium falciparum; experiment: Antiplasmodial activity against chloroquine-sensitive Plasmodium falciparum 3D7 assessed as reduction in parasitic LDH activity after 48 hrs by Malstat reagent based […] method; format: functional; details: 3D7, 48 h
Outline: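 Unsynchronized P. falciparum 3D7 at 0.5% parasitemia and 1% hematocrit in RPMI with 3% Albumax II. Exposed to 100, 25, 6.25 and 1.56 µg/mL for 48 h at 37 °C under 90% N2/5% CO2/5% O2. After three freeze-thaw cycles, LDH measured with Malstat and NBT/PES, 1 h in the dark, read at 650 nm. IC50 by Probit; triplicate, ≥2 experiments.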

[27] = test system: U-937; experiment: Cytotoxicity against human U937 cells after 72 hrs by MTT assay; format: cell-based; details: u-937, 72 h
Outline: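 Exponentially growing U-937 at 1 × 10^5 cells/mL in RPMI-1640 with 10% FBS were exposed to 200, 50, 12.5 and 3.125 µg/mL for 72 h at 37 °C, 5% CO2. MTT for 3 h, stopped with isopropanol/SDS, formazan read at 570 nm, blank-corrected. LC50 by Probit from % viability against untreated cells. Triplicate, at least two independent experiments.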

[28] = test system: Trypanosoma cruzi; experiment: Antitrypanosomal activity against Trypanosoma cruzi Tulahuen intracellular amastigote harboring LacZ infected in human U937 cells after 72 hrs by CPRG/Nonidet reagent based spectrophotometric method; format: functional, cell-based; details: U-937, 72 h
Outline: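 U-937 cells at 2.5 × 10^5 cells/mL in RPMI-1640 with 10% serum and 0.1 µg/mL PMA were infected with β-galactosidase-transfected Tulahuen epimastigotes at 5 parasites per cell. Infected cells were exposed to 50, 12.5, 3.125 and 0.78 µg/mL for 72 h. CPRG (100 uM) and 0.1% Nonidet P-40 were added for 3 h, read at 570 nm. EC50 by Probit. Triplicate, at least two experiments; benznidazole as reference.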

SMILES: Clc1ccc2c(Nc3cccc(C4CC(c5ccc(Br)cc5)=NN4c4ccccc4)c3)ccnc2c1 (stereo not given)
- MIC [1]: > 1000 mg/L
- MIC [2]: > 1000 mg/L
- EC50 [3]: 3.59 mg/L (≈ 6.48 µM)
- MIC50 [4]: ≥ 250 mg/L
- MIC80 [4]: ≥ 250 mg/L
- MIC50 [5]: ≥ 250 mg/L
- MIC80 [5]: ≥ 250 mg/L
- inhibition of growth at 250 µg/mL [6]: 44.9%
- inhibition of growth at 125 µg/mL [7]: 26.3%
- inhibition of growth at 62.5 µg/mL [8]: 12.6%
- inhibition of growth at 31.25 µg/mL [9]: 9.65%
- inhibition of growth at 15.62 µg/mL [10]: 8.46%
- inhibition of growth at 7.8 µg/mL [11]: 4.31%
- inhibition of growth at 3.4 µg/mL [12]: 3.09%
- inhibition of growth at 250 µg/mL [13]: 45.1%
- inhibition of growth at 125 µg/mL [14]: 20.1%
- inhibition of growth at 62.5 µg/mL [15]: 20%
- inhibition of growth at 31.25 µg/mL [16]: 11.8%
- inhibition of growth at 15.62 µg/mL [17]: 7.94%
- inhibition of growth at 7.8 µg/mL [18]: 7.67%
- inhibition of growth at 3.4 µg/mL [19]: 3.29%
- MIC [20]: > 1000 mg/L
- MIC [21]: > 1000 mg/L
- MIC [22]: > 1000 mg/L
- MIC [23]: > 1000 mg/L
- MIC [24]: > 1000 mg/L
- MIC [25]: > 1000 mg/L
- EC50 [26]: 5.54 mg/L (≈ 10 µM)
- LC50 [27]: 9.2 mg/L (≈ 16.6 µM)
- EC50 [28]: 6.67 mg/L (≈ 12 µM)

SMILES: O=C(/C=C/c1cccc(Nc2ccnc3cc(Cl)ccc23)c1)c1ccccc1
- MIC [1]: > 1000 mg/L
- MIC [2]: > 1000 mg/L
- EC50 [3]: 2.54 mg/L (≈ 6.6 µM)
- MIC50 [4]: ≥ 250 mg/L
- MIC80 [4]: ≥ 250 mg/L
- MIC50 [5]: 31.2 mg/L (≈ 81.2 µM)
- MIC80 [5]: 62.5 mg/L (≈ 162 µM)
- inhibition of growth at 250 µg/mL [6]: 43.5%
- inhibition of growth at 125 µg/mL [7]: 36.7%
- inhibition of growth at 62.5 µg/mL [8]: 36.2%
- inhibition of growth at 31.25 µg/mL [9]: 31.7%
- inhibition of growth at 15.62 µg/mL [10]: 27.7%
- inhibition of growth at 7.8 µg/mL [11]: 25.2%
- inhibition of growth at 3.4 µg/mL [12]: 21.5%
- inhibition of growth at 250 µg/mL [13]: 100%
- inhibition of growth at 125 µg/mL [14]: 89.5%
- inhibition of growth at 62.5 µg/mL [15]: 80.8%
- inhibition of growth at 31.25 µg/mL [16]: 52.5%
- inhibition of growth at 15.62 µg/mL [17]: 32.3%
- inhibition of growth at 7.8 µg/mL [18]: 25.6%
- inhibition of growth at 3.4 µg/mL [19]: 17.9%
- MIC [20]: > 1000 mg/L
- MIC [21]: > 1000 mg/L
- MIC [22]: > 1000 mg/L
- MIC [23]: > 1000 mg/L
- MIC [24]: > 1000 mg/L
- MIC [25]: > 1000 mg/L
- EC50 [26]: 10.3 mg/L (≈ 26.7 µM)
- LC50 [27]: 1.5 mg/L (≈ 3.9 µM)
- EC50 [28]: > 0.8 mg/L
